Compounds with a hit are over-represented: about 2.2% of the library has one in this group of screens.
Neddyl block: cullin neddylation inhibition. P61081+Q13564. TR-FRET cullin neddylation, biochemical. inhibition, % at 25 µM. 360,000 tested, 0.58% active; in the data active = inhibition above about 36%
Target sequence (P61081 whole entry, looked up): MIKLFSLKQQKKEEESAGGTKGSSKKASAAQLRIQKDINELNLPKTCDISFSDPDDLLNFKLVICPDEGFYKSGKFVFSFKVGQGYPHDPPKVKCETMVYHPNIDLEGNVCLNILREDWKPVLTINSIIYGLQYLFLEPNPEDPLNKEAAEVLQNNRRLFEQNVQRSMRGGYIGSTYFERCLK
Target sequence (Q13564 whole entry, looked up): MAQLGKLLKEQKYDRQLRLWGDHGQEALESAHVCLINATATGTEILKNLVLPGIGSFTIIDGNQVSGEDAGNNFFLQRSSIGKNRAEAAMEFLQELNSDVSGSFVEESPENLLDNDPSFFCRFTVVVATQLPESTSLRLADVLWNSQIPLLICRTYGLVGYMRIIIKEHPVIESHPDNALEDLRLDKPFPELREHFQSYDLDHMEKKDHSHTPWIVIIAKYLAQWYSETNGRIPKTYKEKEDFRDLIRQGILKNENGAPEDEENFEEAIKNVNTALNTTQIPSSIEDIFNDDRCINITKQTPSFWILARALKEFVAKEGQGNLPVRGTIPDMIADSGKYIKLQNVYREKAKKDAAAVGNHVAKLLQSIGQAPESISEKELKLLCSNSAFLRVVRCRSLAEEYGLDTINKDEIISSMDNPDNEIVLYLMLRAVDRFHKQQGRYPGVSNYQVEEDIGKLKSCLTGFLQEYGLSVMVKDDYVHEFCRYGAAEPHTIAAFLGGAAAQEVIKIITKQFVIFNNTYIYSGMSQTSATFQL
PfGluPho inh: PfG6PD (Plasmodium falciparum) enzyme inhibition. 350,000 tested, 0.78% active. inhibition, % at 20 µM. PfGluPho enzyme, NADPH resazurin-diaphorase fluorescence;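 active = inhibition reaching at least a set limit at 20 µM in the primary screen, cut at about 59% in these data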;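 note: 0% = DMSO wells with substrate and 100% = DMSO wells lacking glucose-6-phosphate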
HKDC1 inh: HKDC1 (human) hexokinase inhibition; Q2TB90; recombinant HKDC1, G6PDH/diaphorase resazurin coupled fluorescence; inhibition, % at 20 µM; 340,000 tested, 0.16% active;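 active = inhibition above about 35% when tested at 20 µM, limit read from the data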;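 note: plate controls were DMSO wells with enzyme for no effect and DMSO wells lacking enzyme for full effect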
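test system = in-house recombinant HK5 (HKDC1) enzyme | amount = HKDC1 at 5 µg/mL | control set = DMSO-enzyme wells negative, buffer-substituted wells positive | compound = one dose of 20 µM, 1% DMSO | schedule = reaction time 90 min, room temperature, protected from light | technique = resorufin fluorescence at 613 nm | reagent = glucose with 1 mM ATP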
PfM18AAP inh-1: PfM18AAP enzyme inhibition. recombinant PfM18AAP, H-Glu-NHMec fluorogenic cleavage. inhibition, % at 7.35 µM. 290,000 tested, 1.2% active;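 active = inhibition above the campaign mean inhibition over all tested compounds plus 3 SD, cut at about 28% in these data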;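 note: 0% = plate median of test compound wells and 100% = 2 mM ZnCl2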
PfM18AAP inh-2: PfM18AAP inhibition, confirmation; AID 2170; inhibition, % at 7.35 µM; recombinant PfM18AAP, H-Glu-NHMec fluorogenic cleavage; shares compounds with PfM18AAP inh-1; 2,400 tested, 28% active;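 active = mean inhibition over replicate wells above the hit cutoff set for the earlier primary screen, cut at about 29% in these data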;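 note: 0% = median of test compound wells and 100% = 2 mM ZnCl2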
CTSL1 counter: Cathepsin L (human) inhibition, confirmation | shares compounds with PfM18AAP inh-1 | purified cathepsin L1, Z-Leu-Arg-MCA fluorescence | inhibition, % at 5.96 µM | 2,400 tested, under 10 active | AID 2178;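 active = average inhibition across replicates above the hit cutoff set in the earlier primary screen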;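 note: 0% = median of test compound wells and 100% = Z-Phe-Ala-diazomethylketone 1 µM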
* = called active by the depositor; · = no result given.

SMILES | Neddyl block | PfGluPho inh | HKDC1 inh | PfM18AAP inh-1 | PfM18AAP inh-2 | CTSL1 counter
CC(=O)Oc1cc2cccc(OC(C)=O)c(=O)c2c(OC(C)=O)c1OC(C)=O | -17 | 4 | 2 | 53* | 30* | -11
Clc1cccc(-c2cc3nc4c(c(NCc5ccco5)n3n2)CCCC4)c1 | · | 51 | 7 | -2 | · | ·
COc1cc2c(c(OC)c1OC)-c1ccc(N(C)CC(OC)OC)c(=O)cc1[C@@H](NC(C)=O)CC2 | -9 | -3 | 8 | 45* | -32 | -5
CN(C)/C=C1\NC(=S)N(c2ccccc2)C1=O | -26 | 47 | -6 | 73* | 51* | 4
O=[N+]([O-])c1cc([N+](=O)[O-])c(Oc2ccc(Br)cc2Br)cc1NN1CCCCC1 | -19 | -7 | 3 | -3 | · | ·
CCOC(=O)c1ccc(N2CSC3=C(C#N)C(c4ccc(OC)cc4OC)CC(=O)N3C2)cc1 (stereo unspecified) | -10 | 54 | 3 | 21 | · | ·
CCOC(=O)C1(Cc2cccc(OC)c2)CCN(Cc2ccccc2)CC1 | 0 | 22 | 1 | 1 | · | ·
COc1cc(Cl)c(C)cc1NC(=S)NN | 6 | 18 | -7 | 32* | 21 | -6
C[C@H](CO)N1C[C@H](C)[C@@H](CN(C)C(=O)NC2CCCCC2)Oc2c(NC(=O)Nc3ccccc3)cccc2C1=O | -17 | -14 | 1 | · | · | ·
O=S(=O)(c1ccc(Br)cc1)c1nc(-c2ccco2)oc1NCCCn1ccnc1 | 10 | -5 | -3 | · | · | ·
CCc1c(-c2cccc(Cl)c2)ncn1Cc1cccc(-c2ccccc2)c1 | -1 | · | · | · | · | ·
COc1ccccc1-n1c(CNC(=O)c2ccc(S(=O)(=O)N3CCCCC3)cc2)n[nH]c1=S | -2 | 22 | -3 | 7 | · | ·
COc1ccc(CCNC(=O)CSCC(=O)Nc2cc(S(C)(=O)=O)ccc2Cl)cc1 | -23 | 2 | -5 | · | · | ·
O=C(/C=C(\c1ccc(Cl)cc1)n1cncn1)c1ccc(Cl)cc1 | -7 | 3 | -3 | 73* | 15 | 5
Cc1csc(/C(=N/OC(=O)c2ccco2)C(N)=O)n1 | -9 | -9 | -7 | 51* | 9 | -5
CC(=O)c1ccc2noc(-c3ccccc3)c2c1 | 6 | 8 | 4 | -13 | · | ·
N#Cc1cccc(NC(=O)Cn2cnc(S(=O)(=O)N3CCOCC3)c2)c1 | -4 | 10 | -4 | 0 | · | ·
O=C(CSc1ncccn1)Nn1cnnc1 | -6 | -5 | -7 | 46* | 44* | -4
Cc1ccc(S(=O)(=O)N(C)c2ccc(OCC(=O)NCC3(N(C)C)CCCCC3)cc2)cc1 | 10 | -2 | 0 | · | · | ·
Cc1ccc(C(=O)NC(C(=O)NC2CCCC2)c2ccccc2)cc1 (stereo unspecified) | 3 | 7 | -3 | 0 | · | ·
Cc1cc(=S)nc(-c2ccccn2)[nH]1 | 22 | 12 | -6 | -13 | · | ·
Cc1ccccc1NC(=O)CSc1nnc(CNC(=O)c2ccco2)n1C | 6 | -2 | -6 | · | · | ·
O=C(NNc1ccc([N+](=O)[O-])cc1)c1ccco1 | -35 | 46 | 3 | 69* | 45* | 4
Cc1ccc(S(=O)(=O)N2CCOCC2)cc1C(=O)NC1=NCCS1 | -12 | -4 | 3 | · | · | ·
CC(=NNC(=S)N1CCC1)c1ccccn1 | -11 | 50 | -39 | · | · | ·
SMILES | Neddyl block | PfGluPho inh | HKDC1 inh | PfM18AAP inh-1 | PfM18AAP inh-2 | CTSL1 counter
Cc1ccccc1N1CCN(Cc2cc3c(cc2[N+](=O)[O-])OCO3)CC1 | -4 | 11 | 1 | 35* | -26 | -1
CCOC(=O)NC1(Nc2cccc(Cl)c2)Oc2ccccc2O1 | 1 | 4 | 5 | 52* | 63* | 1
COc1ccc(C(=O)Nc2cc(Cl)ccc2OC(=O)c2ccc(OC)cc2)cc1 | -4 | 34 | -2 | 1 | · | ·
Cc1ccc2sc(NNC(=O)C3COc4ccccc4O3)nc2c1C (stereo unspecified) | -4 | -8 | -32 | 41* | 3 | 3
COc1ccc(NC(=O)c2sc3nc(N4CCOCC4)c4c(c3c2N)CC(C)(C)OC4)cc1 | -79 | 31 | -9 | 36* | -56 | -8
NC(=O)c1ccccc1NC(=O)CCn1c(=S)oc2ccccc21 | 6 | -10 | -4 | -6 | · | ·
O=[N+]([O-])c1cc([N+](=O)[O-])c2cccnc2c1Oc1ccccc1O | -36 | -4 | 1 | 84* | 60* | 4
Cc1ccc(NC(=O)CN(C)C(=O)COc2ccc(Br)cc2)cc1 | -3 | 21 | · | · | · | ·
Cc1ccc(S(=O)(=O)N/N=C/c2ccc(O)c(O)c2)cc1[N+](=O)[O-] | -24 | 2 | -2 | 54* | 45* | 4
Cn1cc(/C=N/Nc2ccccc2)c2ccccc21 | 27 | 39 | 1 | 7 | · | ·
CCOc1ccccc1/C=c1\sc2ncnn2c1=O | 11 | 6 | 5 | 51* | 29* | -1
O=C(Nc1ccc(Cl)cc1)Nn1cnnc1 | -9 | -2 | 5 | 68* | 57* | 0
Cc1[nH][nH]c(=O)c1C(c1ccc(O)c(Br)c1)c1c(C)[nH][nH]c1=O | 7 | -8 | 2 | 28 | · | ·
N#CCC(=O)N/N=C/c1ccc(OC2CSC2)cc1 | -4 | -5 | -7 | 40* | -12 | 0
Cc1ccc(OCC(O)Cn2c(N3CCCCC3)nc3c2c(=O)[nH]c(=O)n3C)cc1C (stereo unspecified) | -8 | 0 | 0 | -1 | · | ·
COc1ccc(C)cc1NC(=O)c1cc(S(=O)(=O)N2CCOCC2)cn1C | 13 | 10 | -3 | -11 | · | ·
CCN(CC)c1cccc(OC2=NS(=O)(=O)c3ccccc32)c1 | 8 | 43 | 1 | 36* | 2 | 1
CCOc1ccc(-c2c(C(=O)N/N=C/c3ccco3)nnn2-c2nonc2N)cc1 | -7 | -8 | -1 | 13 | · | ·
NNc1ccc2c(C(F)(F)F)cc(C(F)(F)F)nc2n1 | 33 | 12 | -8 | 45* | 24 | -4
O=C(NC1(C(F)(F)F)Oc2ccccc2O1)N1CCCC1 | -1 | 6 | 2 | 75* | 45* | -1
Cc1ccc(C(=O)Nn2cnnc2)cc1S(=O)(=O)N1CCOCC1 | -1 | 0 | -4 | 51* | 44* | -4
COc1ccc(-c2c(C)nc3c(-c4ccccn4)cnn3c2N)cc1 | · | 3 | -4 | 38* | 22 | 3
CC(=O)Oc1ccc(C(=O)O)cc1OC(C)=O | -8 | -11 | -1 | 70* | 50* | -5
COc1ccc(-c2cc(C(=O)NNC(=O)c3csc(N4CCOCC4)n3)c3ccccc3n2)cc1OC | 25 | -22 | 0 | · | · | ·
COc1cccc(S(=O)(=O)N(C)C[C@H]2OCc3cn(nn3)CCCC(=O)N([C@@H](C)CO)C[C@@H]2C)c1 | 9 | · | · | · | · | ·
O=C(NCc1ccc(F)cc1)N1CCN(C(=O)c2ccccc2)CC1 | 12 | -5 | -4 | · | · | ·
